pIC50: −log10 of the molar value. ≈ marks a conversion by molar mass, not a printed value. Calls of active or inactive are those of the source. The calls are words filed in the database; no cut-off is given here.
Columns and labels:
[1] = tested on: Mycobacterium kansasii; experiment: Antimycobacterial activity against pyrazinamide-resistant Mycobacterium kansasii; assay type: functional
[2] = tested on: Lichtheimia corymbifera; experiment: Antifungal activity against Absidia corymbifera 272 after 72 to 120 hrs by microdilution broth method; assay type: functional, organism-based
[3] = tested on: Mycobacterium kansasii; experiment: Antimycobacterial activity against pyrazinamide-resistant Mycobacterium kansasii CNCTC My 235/80 after 5 days by microplate alamar blue assay; assay type: functional; details: CNCTC My 235/80, 120 h
Procedure, shortened: (§1)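 Microplate alamar blue assay run at pH 5.6, using conditions optimized for pyrazinamide. Strains came from the Czech National Collection of Type Cultures. MIC was read in µg/mL and converted to µM using molecular weight.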

[4] = tested on: Candida tropicalis; experiment: Antifungal activity against Candida tropicalis 156 after 72 to 120 hrs by microdilution broth method; assay type: functional, organism-based
[5] = tested on: Klebsiella pneumoniae; experiment: Antibacterial activity against Klebsiella pneumoniae D 11750/08 after 24 to 48 hrs by microdilution broth method; assay type: functional, organism-based
Procedure, shortened: (§2)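 Antibacterial screen with compound concentrations up to a highest level of 500 µM. Results expressed as MIC in µM.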

[6] = tested on: Enterococcus sp.; experiment: Antibacterial activity against Enterococcus sp. J 14365/08 after 24 to 48 hrs by microdilution broth method; assay type: functional, organism-based; procedure, shortened: as §2
[7] = tested on: Pichia kudriavzevii; experiment: Antifungal activity against Candida krusei E28 after 72 to 120 hrs by microdilution broth method; assay type: functional, organism-based
[8] = tested on: Mycobacterium avium; experiment: Antimycobacterial activity against pyrazinamide-resistant Mycobacterium avium CNCTC My 80/72 after 5 days by microplate alamar blue assay; assay type: functional; details: CNCTC My 80/72, 120 h; procedure, shortened: as §1
[9] = tested on: Nakaseomyces glabratus; experiment: Antifungal activity against Candida glabrata 20/I after 72 to 120 hrs by microdilution broth method; assay type: functional, organism-based
[10] = tested on: Pseudomonas aeruginosa; experiment: Antibacterial activity against Pseudomonas aeruginosa CCM 1961 after 24 to 48 hrs by microdilution broth method; assay type: functional, organism-based; procedure, shortened: as §2
[11] = tested on: Staphylococcus epidermidis; experiment: Antibacterial activity against methicillin-resistant Staphylococcus epidermidis H 5996/08 after 24 to 48 hrs by microdilution broth method; assay type: functional, organism-based
[12] = tested on: Trichophyton mentagrophytes; experiment: Antifungal activity against Trichophyton mentagrophytes after 72 to 120 hrs by microdilution broth method; assay type: functional, organism-based
[13] = tested on: Mycolicibacterium fortuitum; experiment: Antimycobacterial activity against pyrazinamide-resistant Mycobacterium fortuitum; assay type: functional
[14] = tested on: Trichosporon asahii; experiment: Antifungal activity against Trichosporon asahii 1188 after 72 to 120 hrs by microdilution broth method; assay type: functional, organism-based
[15] = tested on: Mycobacterium avium; experiment: Antimycobacterial activity against pyrazinamide-resistant Mycobacterium avium CNCTC My 152/73 after 5 days by microplate alamar blue assay; assay type: functional; details: CNCTC My 152/73, 120 h; procedure, shortened: as §1
[16] = tested on: Mycobacterium avium; experiment: Antimycobacterial activity against pyrazinamide-resistant Mycobacterium avium; assay type: functional
[17] = tested on: Mycobacterium tuberculosis; experiment: Antimycobacterial activity against Mycobacterium tuberculosis H37Rv CNCTC My 331/88 after 5 days by microplate alamar blue assay; assay type: functional; details: H37Rv CNCTC My 331/88, 120 h; procedure, shortened: as §1
[18] = tested on: Staphylococcus epidermidis; experiment: Antibacterial activity against Staphylococcus epidermidis H 6966/08 after 48 hrs by microdilution broth method; assay type: functional; procedure, shortened: as §2
[19] = tested on: Mycolicibacterium smegmatis; experiment: Antimycobacterial activity against pyrazinamide-resistant Mycobacterium smegmatis; assay type: functional
[20] = Selectivity index, ratio of IC50 for human HepG2 cells to MIC for Mycobacterium tuberculosis H37Rv CNCTC My 331/88; assay type: toxicity, cell-based; details: read-out: Selectivity Index
Procedure, shortened: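 HepG2 human liver cell viability was measured by a colorimetric tetrazolium-reduction assay, and IC50 was derived from the toxicity curves. MIC against M. tuberculosis H37Rv came from the alamar blue microplate assay at pH 5.6. SI = IC50/MIC, both in molar units.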

[21] = Lipophilicity, log K of the compound by HPLC analysis; assay type: physicochemical
[22] = tested on: Staphylococcus epidermidis; experiment: Antibacterial activity against Staphylococcus epidermidis H 6966/08 up to 500 uM after 24 to 48 hrs by microdilution broth method; assay type: functional, organism-based; procedure, shortened: as §2
[23] = tested on: Klebsiella pneumoniae; experiment: Antibacterial activity against ESBL positive Klebsiella pneumoniae J 14368/08 after 24 to 48 hrs by microdilution broth method; assay type: functional, organism-based; procedure, shortened: as §2
[24] = tested on: Candida albicans; experiment: Antifungal activity against Candida albicans ATCC 44859 after 72 to 120 hrs by microdilution broth method; assay type: functional, organism-based
[25] = tested on: Trichophyton mentagrophytes; experiment: Antifungal activity against Trichophyton mentagrophytes 445 after 72 to 120 hrs by microdilution broth method; assay type: functional, organism-based
[26] = tested on: Staphylococcus aureus; experiment: Antibacterial activity against Staphylococcus aureus CCM 4516/08 after 24 to 48 hrs by microdilution broth method; assay type: functional, organism-based; procedure, shortened: as §2
[27] = tested on: Aspergillus fumigatus; experiment: Antifungal activity against Aspergillus fumigatus 231 after 72 to 120 hrs by microdilution broth method; assay type: functional, organism-based
[28] = tested on: HepG2; experiment: Cytotoxicity against human HepG2 cells after 24 hrs; assay type: cell-based; details: HepG2, 24 h
Procedure, shortened: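 HepG2 human liver cells; loss of viability measured by a colorimetric tetrazolium-reduction assay. IC50 derived from the toxicity curves. Where limited solubility in the culture medium capped the tested concentration, only an estimate of the toxic concentration was given.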

[29] = tested on: Escherichia coli; experiment: Antibacterial activity against Escherichia coli CCM 4517 after 24 to 48 hrs by microdilution broth method; assay type: functional, organism-based; procedure, shortened: as §2
[30] = tested on: Mycobacterium tuberculosis; experiment: Antimycobacterial activity against pyrazinamide-sensitive Mycobacterium tuberculosis; assay type: functional

SMILES: NC(=O)c1cnc(Cl)cn1
- MIC [1]: 8 µg/mL (≈ 50.8 µM)
- Activity [2]: inactive
- MIC [3]: 79 µM (≈ 12.4 µg/mL)
- Activity [4]: inactive
- Activity [5]: inactive
- Activity [6]: inactive
- Activity [7]: inactive
- MIC [8]: > 100 µg/mL
- Activity [9]: inactive
- Activity [10]: inactive
- Activity [11]: inactive
- Activity [12]: inactive
- MIC [13]: 8 µg/mL (≈ 50.8 µM)
- Activity [14]: inactive
- MIC [15]: > 100 µg/mL
- MIC [16]: 8 µg/mL (≈ 50.8 µM)
- MIC [17]: 317 µM (≈ 49.9 µg/mL)
- Activity [18]: inactive
- MIC [19]: 8 µg/mL (≈ 50.8 µM)
- selectivity ratio [20]: 5
- log K [21]: -0.3891
- Activity [22]: inactive
- Activity [23]: inactive
- Activity [24]: inactive
- Activity [25]: inactive
- Activity [26]: inactive
- Activity [27]: inactive
- pIC50 [28]: 2.80
- Activity [29]: inactive
- MIC [30]: 8 µg/mL (≈ 50.8 µM)
